Each block holds one compound with its values, some of them ahead of it. Activity calls are given as the source filed them. The rule behind the calls is not given here.
Columns and labels:
[1] = test system: MCF7; experiment: Decrease in endogenous sphingosine level in human MCF7 cells at 10 uM after 2 hrs by LC/MS analysis relative to control; assay type: functional; set-up: scale not given: the % may be the effect or the level left
In short: (§1)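 MCF7 cells treated with 10μM compound for 2 h. Endogenous ceramide species and sphingosine were measured in a Bligh & Dyer lipid extract and normalized to phospholipid phosphate (pmol/nmol Pi). Results are given as % of control, each dose in duplicate.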

[2] = test system: MCF7; experiment: Increase in endogenous C14-ceramide level in human MCF7 cells at 10 uM after 2 hrs by LC/MS analysis relative to control; assay type: functional; in short: as §1
[3] = test system: MCF7; experiment: Increase in endogenous total ceramide level in human MCF7 cells at 10 uM after 2 hrs by LC/MS analysis relative to control; assay type: functional; in short: as §1
[4] = test system: MCF7; experiment: Cytotoxicity against human MCF7 cells after 48 hrs by MTT assay; assay type: functional, cell-based; conditions: for IC50: MCF7, 48 h
In short: (§2)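 MCF7 cells (RPMI 1640, 10% FBS) seeded at 5 × 10^3 per well and left overnight to attach. Compounds in DMSO (<0.1%) added at 0.78–100 μM for 48 h (or 72 h), then MTT read-out. Viability is Ad/Ac × 100 against untreated controls, with 5 replicates per dose and two independent experiments. IC50 is the concentration giving 50% growth inhibition.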

[5] = test system: MCF7; experiment: Increase in endogenous C16-ceramide level in human MCF7 cells at 10 uM after 2 hrs by LC/MS analysis relative to control; assay type: functional; in short: as §1
[6] = target: T1, Acid ceramidase (Homo sapiens) (UniProt Q13510); experiment: Inhibition of acid ceramidase in human MCF7 cell lysate at 50 uM by scintillation counting; assay type: cell-free
T1 sequence (whole entry): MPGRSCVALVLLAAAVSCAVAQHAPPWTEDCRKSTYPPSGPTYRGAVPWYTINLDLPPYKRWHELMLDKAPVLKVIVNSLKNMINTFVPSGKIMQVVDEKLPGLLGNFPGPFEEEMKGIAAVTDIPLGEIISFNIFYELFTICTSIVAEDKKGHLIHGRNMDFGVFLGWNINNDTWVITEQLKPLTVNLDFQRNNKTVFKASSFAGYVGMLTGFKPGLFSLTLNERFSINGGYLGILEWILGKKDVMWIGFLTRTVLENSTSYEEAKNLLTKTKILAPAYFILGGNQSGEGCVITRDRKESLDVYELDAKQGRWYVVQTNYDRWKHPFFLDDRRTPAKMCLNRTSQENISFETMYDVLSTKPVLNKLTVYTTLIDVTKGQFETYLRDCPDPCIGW
In short: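 MCF7 lysate prepared in pH 4.5 acetate buffer (5mM MgCl2, 1mM EDTA, 0.5% Triton X-100) served as the enzyme source. Substrate was [3H]C16-ceramide in Triton/cholate, dried down with compound from ethanol stock. The reaction was run at final pH about 4.2 and 37°C for 1 h, then stopped with Dole's reagent. Released [3H]palmitic acid was counted by scintillation. Duplicates, reported as % control.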

[7] = test system: MCF7; experiment: Induction of apoptosis in human MCF7 cells at 5 uM after 24 hrs; assay type: functional, cell-based; conditions: MCF7, 24 h
[8] = target: T1, Acid ceramidase (Homo sapiens); experiment: Inhibition of acid ceramidase in human MCF7 cells at 10 uM after 2 hrs by scintillation counting; assay type: cell-based
In short: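 MCF7 cells were treated with 10μM compound for 2 h, scraped and lysed in acidic buffer. Acid ceramidase activity in the lysate was assayed with [3H]C16-ceramide at pH about 4.2, 37°C for 1 h, counting released [3H]palmitic acid. Duplicates, reported as % control.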

[9] = test system: MCF7; experiment: Induction of lysosomal destabilization in human MCF7 cells assessed as reduction in stability at 10 uM after 1 to 5 hrs by FACS; assay type: functional; set-up: scale not given: the % may be the effect or the level left
In short: (§3)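 MCF7 cells seeded at 5 × 10^5 per well overnight, then moved to fresh 2% FBS medium with compound in DMSO or DMSO alone at 37°C for 1 and 5 h. 200nM LysoTracker Red was added for 30 min, and cells were trypsinized, washed and analysed by FACS (564–606nm, ≥10,000 events). A fall in fluorescence indicates a rise in lysosomal pH. Triplicates, reported as % control.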

[10] = test system: MCF7; experiment: Increase in endogenous C18-ceramide level in human MCF7 cells at 10 uM after 2 hrs by LC/MS analysis relative to control; assay type: functional; in short: as §1
[11] = test system: MCF7; experiment: Increase in endogenous C24-ceramide level in human MCF7 cells at 10 uM after 2 hrs by LC/MS analysis relative to control; assay type: functional; in short: as §1
[12] = test system: MCF7; experiment: Increase in endogenous sphingosine level in human MCF7 cells at 10 uM after 2 hrs by LC/MS analysis relative to control; assay type: functional; in short: as §1
[13] = test system: MCF7; experiment: Increase in endogenous C24:1-ceramide level in human MCF7 cells at 10 uM after 2 hrs by LC/MS analysis relative to control; assay type: functional; in short: as §1
[14] = test system: MCF7; experiment: Induction of lysosomal destabilization in human MCF7 cells assessed as reduction in stability at 10 uM after 5 hrs by FACS; assay type: functional, cell-based; in short: as §3
[15] = test system: MCF7; experiment: Induction of lysosomal destabilization in human MCF7 cells assessed as reduction in stability at 10 uM after 1 hr by FACS; assay type: functional; set-up: scale not given: the % may be the effect or the level left; in short: as §3
[16] = test system: MCF7; experiment: Induction of apoptosis in human MCF7 cells assessed as increase in caspase 3/7 activity at 10 uM after 24 hrs; assay type: functional
In short: (§4)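 MCF7 cells seeded at 5 × 10^3 per well overnight, then given vehicle or compound at the indicated concentrations. After 8 h and 24 h, caspase 3/7 activity was measured with the Apo-ONE homogeneous kit (fluorescence, ex 485/em 520 nm). Data are mean ±SD.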

[17] = test system: MCF7; experiment: Cytotoxicity against human MCF7 cells after 72 hrs by MTT assay; assay type: functional, cell-based; conditions: MCF7, 72 h; in short: as §2
[18] = test system: MCF7; experiment: Induction of apoptosis in human MCF7 cells assessed as increase in caspase 3/7 activity after 24 hrs; assay type: functional, cell-based; in short: as §4

SMILES: CNCCCCCCCCCCCC(=O)N[C@H](CO)[C@H](O)c1ccc([N+](=O)[O-])cc1
Activity [1]: 50%
Activity [2]: 200%
Activity [3]: 98%
Activity [4]: Dose-dependent effect
IC50 [4]: 15.5 µM
Activity [5]: 120%

inhibition [6]: 5%
SMILES: CCCCCCCCNCCCCCC(=O)N[C@H](CO)[C@H](O)c1ccc([N+](=O)[O-])cc1
Activity [1]: 50%
Activity [2]: 200%
Activity [3]: 98%
Activity [4]: Dose-dependent effect
IC50 [4]: 12.1 µM
Activity [5]: 120%

SMILES: NCCCCCCCCCCCC(=O)N[C@H](CO)[C@H](O)c1ccc([N+](=O)[O-])cc1
Activity [1]: 50%
Activity [2]: 200%
Activity [3]: 98%
Activity [4]: Dose-dependent effect
IC50 [4]: 6.43 µM
Activity [5]: 120%

IC50 [7]: 5 µM
inhibition [8]: 35%
SMILES: CCCCCCCCCCCCCCN[C@H](CO)[C@H](O)c1ccc([N+](=O)[O-])cc1.Cl
Activity [1]: 30%
Activity [9]: 90%
Activity [2]: 220%
Activity [4]: Dose-dependent effect
IC50 [4]: 4.29 µM
Activity [5]: 200%
Activity [10]: 160%

SMILES: O=C(CCCCCCCCCCCn1ccnc1)N[C@H](CO)[C@H](O)c1ccc([N+](=O)[O-])cc1
Activity [1]: 50%
Activity [2]: 200%
Activity [3]: 98%
Activity [4]: Dose-dependent effect
IC50 [4]: 14.8 µM
Activity [5]: 120%

inhibition [6]: 5%
SMILES: O=C(CCCCCCCCCCCN1CCOCC1)N[C@H](CO)[C@H](O)c1ccc([N+](=O)[O-])cc1
Activity [1]: 50%
Activity [2]: 200%
Activity [3]: 98%
Activity [4]: Dose-dependent effect
IC50 [4]: 49.9 µM
Activity [5]: 120%

Activity [8]: inactive
inhibition [6]: 90%
SMILES: CCCCCCCCCCCCCC(=O)N[C@H](CO)[C@H](O)c1ccc([N+](=O)[O-])cc1
Activity [11]: 135%
Activity [12]: 140%
Activity [9]: inactive
Activity [2]: 135%
Activity [13]: 135%
Activity [4]: Dose-dependent effect
IC50 [4]: 19.6 µM
Activity [5]: 135%
Activity [10]: 135%

inhibition [8]: 65%
inhibition [6]: 55%
SMILES: CN(C)CCCCCCCCCCCC(=O)N[C@H](CO)[C@H](O)c1ccc([N+](=O)[O-])cc1
Activity [1]: 50%
Activity [14]: inactive
Activity [2]: 300%
Activity [15]: 10%
Activity [16]: 175%
IC50 [17]: 7.2 µM
Activity [18]: Dose-dependent effect
Activity [4]: Dose-dependent effect
IC50 [4]: 10.2 µM
Activity [5]: 143%
